# Legend:
# [1] = Inhibition of His-tagged full-length Hsp90 (unknown origin)/GST-tagged Cdc37M (unknown origin) interaction after 1 hr by HTRF assay; set-up: species or system Homo sapiens
# In short: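 TR-FRET in PBS containing 400 mM KF, pH 7.3. His-tagged full-length Hsp90 and GST-Cdc37M, each 250 nM final, incubated with compound for 1 h at 37 °C. Anti-GST-Cryptate and anti-6His-XL665 then added for a further 0.5 h at 37 °C. Excitation 320 nm, emission 665/620 nm, reported as ratio ×10,000. Negative and blank controls run in each assay.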
# A549 [2] = test: Antiproliferative activity against human A549 cells after 48 hrs by MTT assay; assay type: functional, cell-based; details: A549, 48 h
# In short: (§1)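 Cells in log phase seeded at about 1.0 × 10^5 cells/mL in 96-well plates, left 12 h at 37 °C, 5% CO2. Compounds dissolved in DMSO, added at 2.5, 5, 10, 20 and 50 µM, 48 h exposure. Absorbance read at 570/630 nm dual wavelength. Survival expressed relative to negative control. IC50 by Bliss method (n = 5), tests done in triplicate.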
# MCF7 = test: Antiproliferative activity against human MCF7 cells after 48 hrs by MTT assay; assay type: functional, cell-based; details: MCF7, 48 h; in short: as §1
# HepG2 = test: Antiproliferative activity against human HepG2 cells after 48 hrs by MTT assay; assay type: functional, cell-based; details: HepG2, 48 h; in short: as §1
# HCT-116 = test: Antiproliferative activity against human HCT116 cells after 48 hrs by MTT assay; assay type: functional, cell-based; details: HCT-116, 48 h; in short: as §1
# [3] = Antiproliferative activity against human NCI-460 cells after 48 hrs by MTT assay; assay type: functional, cell-based; details: NCI-460, 48 h; in short: as §1
# [4] = Inhibition of HSP90/Cdc37 interaction in human doxorubicin-resistant NCI-H460 cells assessed as reduction in cell proliferation after 48 hrs by MTT assay; details: NCI-H460, 48 h; in short: as §1
# Homo sapiens = organism: Homo sapiens; test: Inhibition of HSP90/Cdc37 interaction assessed as reversal of drug resistance by measuring ratio of IC50 for human doxorubicin-resistant NCI-H460 cells to IC50 for human NCI-H460 cells
# In short: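 Resistance factor is the ratio of IC50 in NCI-H460/DOX cells to IC50 in parental NCI-H460 cells. […] Values are mean ± SD of five separate experiments. Doxorubicin serves as the positive control.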
# A549 [5] = test: Cell cycle arrest in human A549 cells assessed as accumulation at G1 phase at 5 uM after 48 hrs by propidium iodide staining-based flow cytometry (reference value: 70.16%); assay type: functional
# A549 [6] = test: Cell cycle arrest in human A549 cells assessed as accumulation at G2 phase at 5 uM after 48 hrs by propidium iodide staining-based flow cytometry (reference value: 10.22%); assay type: functional
# A549 [7] = test: Cell cycle arrest in human A549 cells assessed as accumulation at G1 phase at 10 uM after 48 hrs by propidium iodide staining-based flow cytometry (reference value: 70.16%); assay type: functional
# A549 [8] = test: Cell cycle arrest in human A549 cells assessed as accumulation at S phase at 10 uM after 48 hrs by propidium iodide staining-based flow cytometry (reference value: 19.62%); assay type: functional
# A549 [9] = test: Induction of apoptosis in human A549 cells assessed as increase in number of nuclei containing condensed chromatin at 5 to 10 uM after 24 hrs by Hoechest 33258-staining based fluorescence microscopy; assay type: functional, cell-based
# In short: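 5.0 × 10^5 A549 cells per well exposed to 5 and 10 µM for 24 h, untreated cells as control. Fixed in 4% paraformaldehyde for 30 min, washed with ice-cold PBS and stained with Hoechst 33258 for 20 min in the dark. Condensed nuclei imaged by fluorescence microscopy at 350 nm excitation and 460 nm emission, 200× magnification.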
# A549 [10] = test: Induction of apoptosis in human A549 cells assessed as intracellular ROS levels at 10 uM after 24 hrs by FITC-DCF-DA-fluorescence based flow cytometry (reference value: 0.832%); assay type: functional
# In short: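 A549 cells exposed to 5 and 10 µM for 24 h, untreated cells as control. Collected, washed with ice-cold PBS and loaded with DCFH-DA in cell-free medium for 20 min at 37 °C in the dark, then washed. Fluorescence measured by flow cytometry at 485 nm excitation and 538 nm emission. Mean ± S.D. of three independent experiments.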
# A549 [11] = test: Induction of apoptosis in human A549 cells assessed as downregulation of Bcl2 protein expression after 24 hrs by Western blot analysis; assay type: functional, cell-based
# In short: (§2)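 A549 cells exposed to 5 and 10 µM for 24 h. Lysates cleared at 20000g, protein quantified by BCA and equal amounts run on 12% SDS-PAGE, then transferred to PVDF. Blocked in 5% skim milk in TBST. Probed overnight at 4 °C with antibodies to Bcl-2, Bax, caspase-9, caspase-3 and β-actin (loading reference). Chemiluminescent detection. Three independent experiments.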
# A549 [12] = test: Induction of apoptosis in human A549 cells assessed as upregulation of Bax protein expression after 24 hrs by Western blot analysis; assay type: functional, cell-based; in short: as §2
# A549 [13] = test: Induction of apoptosis in human A549 cells assessed as upregulation of cleaved caspase-3 protein expression after 24 hrs by Western blot analysis; assay type: functional, cell-based; in short: as §2
# A549 [14] = test: Induction of apoptosis in human A549 cells assessed as upregulation of cleaved caspase-9 protein expression after 24 hrs by Western blot analysis; assay type: functional, cell-based; in short: as §2
# [15] = target: T1, Heat shock protein HSP90 (Homo sapiens) (UniProt P07900+P08238); test: Inhibition of HSP90 in human A549 cells assessed as downregulation of phosphorylated akt expression after 24 hrs by Western blot analysis; assay type: cell-based
# In short: (§3)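 A549 cells exposed for 24 h, with geldanamycin as comparator. Whole-cell lysates separated by SDS-PAGE and immunoblotted for the named proteins. β-actin used as reference.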
# [16] = target: T1, Heat shock protein HSP90 (Homo sapiens); test: Inhibition of HSP90 in human A549 cells assessed as induction of HSP70 expression after 24 hrs by Western blot analysis; assay type: cell-based; in short: as §3
# [17] = target: T1, Heat shock protein HSP90 (Homo sapiens); test: Inhibition of HSP90 in human A549 cells assessed as induction of HSP27 expression after 24 hrs by Western blot analysis; assay type: cell-based; in short: as §3
# A549 [18] = test: Induction of apoptosis in human A549 cells assessed as viable cells at 5 uM after 24 hrs by Annexin-V FITC/propidium iodide staining based flow cytometry (reference value: 97.6%); details: A549, 24 h
# A549 [19] = test: Induction of apoptosis in human A549 cells assessed as necrotic cells at 5 uM after 24 hrs by Annexin-V FITC/propidium iodide staining based flow cytometry (reference value: 2.32%)
# A549 [20] = test: Induction of apoptosis in human A549 cells assessed as necrotic cells at 10 uM after 24 hrs by Annexin-V FITC/propidium iodide staining based flow cytometry (reference value: 2.32%)
# A549 [21] = test: Induction of apoptosis in human A549 cells assessed as early apoptotic cells at 5 uM after 24 hrs by Annexin-V FITC/propidium iodide staining based flow cytometry (reference value: 0.080%)
smiles,measurement,setting,value
CCOC(=O)[C@@]1(C)CC[C@]2(C)CC[C@]3(C)C(=CC(=O)[C@@H]4[C@@]5(C)CC[C@H](OC(=O)CCC(=O)Nc6nc7ccc(F)cc7s6)C(C)(C)[C@@H]5CC[C@]43C)[C@@H]2C1,IC50,[1],0.14 µM
same,IC50,A549 [2],4.04 µM
same,IC50,MCF7,6.37 µM
same,IC50,HepG2,10.6 µM
same,IC50,HCT-116,7.97 µM
same,IC50,[3],7.41 µM
same,IC50,[4],10.1 µM
same,Ratio IC50,Homo sapiens,1.36
same,Activity,A549 [5],52.92%
same,Activity,A549 [6],12.98%
same,Activity,A549 [7],47.14%
same,Activity,A549 [8],40.35%
same,Activity,A549 [9],Dose-dependent effect
same,Activity,A549 [10],67.5%
same,Activity,A549 [11],Dose-dependent effect
same,Activity,A549 [12],Dose-dependent effect
same,Activity,A549 [13],Dose-dependent effect
same,Activity,A549 [14],Dose-dependent effect
same,inhibition,[15],Dose-dependent effect
same,inhibition,[16],Dose-dependent effect
same,inhibition,[17],Dose-dependent effect
same,viability at 5 µM,A549 [18],85.5%
same,Activity,A549 [19],2.18%
same,Activity,A549 [20],1.15%
same,Activity,A549 [21],8.45%

# — ChEMBL document CHEMBL4219101, “Discovery of 18β-glycyrrhetinic acid conjugated aminobenzothiazole derivatives as Hsp90-Cdc37 interaction disruptors that inhibit cell migration and reverse drug resistance” (Bioorg Med Chem, 2018)
